What is called IC50 is the concentration that gives 50% inhibition. A high value points to a need for much substance.

The target in experiment [1] is T1, Glucocorticoid receptor (Homo sapiens, UniProt P04150).
T1 sequence (P04150 whole entry): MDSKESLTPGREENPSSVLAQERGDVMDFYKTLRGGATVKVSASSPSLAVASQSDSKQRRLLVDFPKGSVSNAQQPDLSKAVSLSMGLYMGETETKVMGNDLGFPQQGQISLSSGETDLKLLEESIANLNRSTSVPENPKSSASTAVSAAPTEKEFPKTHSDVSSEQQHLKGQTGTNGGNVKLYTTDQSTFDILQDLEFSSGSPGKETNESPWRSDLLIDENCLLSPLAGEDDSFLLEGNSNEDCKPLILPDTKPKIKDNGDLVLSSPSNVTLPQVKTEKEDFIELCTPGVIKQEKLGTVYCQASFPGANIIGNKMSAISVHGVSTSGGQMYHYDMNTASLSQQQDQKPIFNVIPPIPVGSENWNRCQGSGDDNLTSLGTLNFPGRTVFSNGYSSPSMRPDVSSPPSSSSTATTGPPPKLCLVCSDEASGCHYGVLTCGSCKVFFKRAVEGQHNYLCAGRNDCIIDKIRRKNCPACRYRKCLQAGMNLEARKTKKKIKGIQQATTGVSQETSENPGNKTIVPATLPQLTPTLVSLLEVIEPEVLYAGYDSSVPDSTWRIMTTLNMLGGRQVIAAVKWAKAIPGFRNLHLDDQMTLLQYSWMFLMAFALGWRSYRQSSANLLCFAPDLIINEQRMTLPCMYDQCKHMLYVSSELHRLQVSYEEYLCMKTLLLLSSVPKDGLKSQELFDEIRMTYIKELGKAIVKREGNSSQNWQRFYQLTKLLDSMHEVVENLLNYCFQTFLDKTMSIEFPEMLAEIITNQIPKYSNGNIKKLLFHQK
The experiment is described as follows: Effect on human Glucocorticoid receptor (GR) in a whole cell assay to measure functional cellular GR-antagonism (GRAF).

Experiment [2] has as its target T1, Glucocorticoid receptor. The experiment is described as follows: Displacement of [3H]dexamethasone from human Glucocorticoid receptor (GR); Value ranges from 26-67 nM. Put shortly: (§1)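 Binding to human GR; IC50 reported as the geometric mean of two experiments (three for some values), each run in duplicate, with the range of the experiments given.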
A general note: In a radioligand displacement assay an active substance lowers the binding of a labelled ligand.

Experiment [3] concerns the target T1, Glucocorticoid receptor. The experiment is described as follows: Displacement of [3H]dexamethasone from human Glucocorticoid receptor (GR); Value ranges from 150-220 nM. The procedure, abridged:
as §1

Experiment [4] deals with T1, Glucocorticoid receptor. The experiment is described as follows: Displacement of [3H]dexamethasone from human Glucocorticoid receptor (GR); Value ranges from 681-974 nM. Put shortly: as §1
The target of experiment [5] is T1, Glucocorticoid receptor. The experiment is described as follows: Displacement of [3H]dexamethasone from human Glucocorticoid receptor (GR); Value ranges from 39-94 nM.
Experiment [6] has as its target T1, Glucocorticoid receptor. Put plainly: Displacement of [3H]dexamethasone from human Glucocorticoid receptor (GR); Value ranges from 949-1169 nM. Put shortly:
as §1

In experiment [7] the target is T1, Glucocorticoid receptor. The experiment is described as follows: Displacement of [3H]dexamethasone from human Glucocorticoid receptor (GR); Value ranges from 2-2 nM.
For experiment [8], the target named is T2, Mineralocorticoid receptor (Homo sapiens, UniProt P08235).
T2 sequence (P08235 whole entry): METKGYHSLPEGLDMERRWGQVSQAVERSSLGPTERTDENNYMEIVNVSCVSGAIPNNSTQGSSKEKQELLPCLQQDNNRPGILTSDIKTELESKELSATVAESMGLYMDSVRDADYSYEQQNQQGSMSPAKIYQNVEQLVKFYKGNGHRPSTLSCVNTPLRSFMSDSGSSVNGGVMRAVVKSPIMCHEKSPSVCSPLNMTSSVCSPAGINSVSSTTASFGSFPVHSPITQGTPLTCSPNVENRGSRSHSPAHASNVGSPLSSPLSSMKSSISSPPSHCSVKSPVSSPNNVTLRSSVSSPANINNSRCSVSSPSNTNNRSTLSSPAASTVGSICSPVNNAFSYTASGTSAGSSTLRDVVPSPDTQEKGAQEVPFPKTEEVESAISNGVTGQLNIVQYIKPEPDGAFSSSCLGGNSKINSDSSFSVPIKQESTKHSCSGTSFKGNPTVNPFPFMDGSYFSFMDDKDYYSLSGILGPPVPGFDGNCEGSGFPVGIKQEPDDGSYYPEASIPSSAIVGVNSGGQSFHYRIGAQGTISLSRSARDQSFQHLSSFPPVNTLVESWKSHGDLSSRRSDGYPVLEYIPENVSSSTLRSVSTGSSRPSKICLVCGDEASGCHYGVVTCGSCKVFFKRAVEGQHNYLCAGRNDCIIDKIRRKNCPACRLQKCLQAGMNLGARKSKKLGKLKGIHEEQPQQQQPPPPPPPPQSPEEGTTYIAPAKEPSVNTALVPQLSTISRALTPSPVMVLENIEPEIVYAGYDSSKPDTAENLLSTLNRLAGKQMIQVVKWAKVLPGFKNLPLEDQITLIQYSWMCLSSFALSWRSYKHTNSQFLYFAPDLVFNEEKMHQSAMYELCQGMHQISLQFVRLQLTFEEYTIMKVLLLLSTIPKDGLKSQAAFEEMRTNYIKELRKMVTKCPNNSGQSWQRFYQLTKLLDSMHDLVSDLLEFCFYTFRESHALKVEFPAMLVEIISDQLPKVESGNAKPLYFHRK
Put plainly: Displacement of [3H]aldosterone from human Mineralocorticoid receptor. The procedure, abridged:
(§2)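 Human steroid receptor (PR, MR, AR, ERα) binding measured by radioligand displacement, with IC50s determined in duplicate. Values without a range come from a single experiment, and values with a range are geometric means of repeat experiments.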

The target in the next experiment is T3, Estrogen receptor (Homo sapiens, UniProt P03372).
T3 sequence (P03372 whole entry): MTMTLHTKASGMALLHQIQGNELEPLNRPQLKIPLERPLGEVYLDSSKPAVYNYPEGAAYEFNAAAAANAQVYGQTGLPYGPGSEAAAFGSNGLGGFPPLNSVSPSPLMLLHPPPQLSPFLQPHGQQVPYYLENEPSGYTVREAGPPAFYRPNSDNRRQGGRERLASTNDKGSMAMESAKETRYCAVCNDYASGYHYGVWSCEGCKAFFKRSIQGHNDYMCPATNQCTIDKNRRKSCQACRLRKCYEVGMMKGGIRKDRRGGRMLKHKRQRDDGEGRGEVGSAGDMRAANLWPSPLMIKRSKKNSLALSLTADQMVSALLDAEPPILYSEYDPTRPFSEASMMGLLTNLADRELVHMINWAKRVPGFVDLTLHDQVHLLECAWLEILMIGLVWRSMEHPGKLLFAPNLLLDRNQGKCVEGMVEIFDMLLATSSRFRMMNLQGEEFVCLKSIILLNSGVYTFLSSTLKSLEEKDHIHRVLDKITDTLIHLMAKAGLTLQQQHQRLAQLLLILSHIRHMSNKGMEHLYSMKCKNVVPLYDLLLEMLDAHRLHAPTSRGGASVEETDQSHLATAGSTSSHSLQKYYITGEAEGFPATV
Put plainly: Displacement of [3H]estradiol from human estrogen receptor alpha. Put shortly:
as §2

Another experiment deals with T4, Androgen receptor (Homo sapiens, UniProt P10275).
T4 sequence (P10275 whole entry): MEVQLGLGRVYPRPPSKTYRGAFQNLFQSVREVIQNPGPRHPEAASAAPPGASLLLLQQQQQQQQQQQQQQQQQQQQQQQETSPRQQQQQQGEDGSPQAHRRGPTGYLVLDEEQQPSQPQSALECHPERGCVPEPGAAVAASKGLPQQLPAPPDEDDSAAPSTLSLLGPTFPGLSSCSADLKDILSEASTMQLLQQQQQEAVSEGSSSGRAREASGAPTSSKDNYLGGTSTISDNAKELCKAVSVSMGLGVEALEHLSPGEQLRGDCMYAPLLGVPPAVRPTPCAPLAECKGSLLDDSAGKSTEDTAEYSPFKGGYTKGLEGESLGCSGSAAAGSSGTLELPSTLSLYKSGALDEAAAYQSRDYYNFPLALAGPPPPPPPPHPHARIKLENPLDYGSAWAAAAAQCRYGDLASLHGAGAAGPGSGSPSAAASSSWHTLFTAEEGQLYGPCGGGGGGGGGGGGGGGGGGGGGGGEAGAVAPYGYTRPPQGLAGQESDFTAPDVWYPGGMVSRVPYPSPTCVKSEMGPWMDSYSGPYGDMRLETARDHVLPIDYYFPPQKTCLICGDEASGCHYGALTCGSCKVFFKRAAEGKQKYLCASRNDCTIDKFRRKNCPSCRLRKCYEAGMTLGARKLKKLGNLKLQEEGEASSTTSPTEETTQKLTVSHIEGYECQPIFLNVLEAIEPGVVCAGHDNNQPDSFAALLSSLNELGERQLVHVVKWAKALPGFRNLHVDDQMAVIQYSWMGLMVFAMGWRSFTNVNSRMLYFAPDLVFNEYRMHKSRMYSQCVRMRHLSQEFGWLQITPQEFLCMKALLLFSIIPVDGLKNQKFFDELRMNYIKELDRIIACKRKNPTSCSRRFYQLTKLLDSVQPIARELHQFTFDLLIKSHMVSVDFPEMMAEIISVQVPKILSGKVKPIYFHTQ
Put plainly: Displacement of [3H]mibolerone from human Androgen receptor.

The target of experiment [9] is T1, Glucocorticoid receptor. The experiment is described as follows: Displacement of [3H]dexamethasone from human Glucocorticoid receptor (GR); Value ranges from 379-840 nM. The procedure, abridged:
as §1

Experiment [10] deals with T1, Glucocorticoid receptor. Put plainly: Displacement of [3H]dexamethasone from human Glucocorticoid receptor (GR); Value ranges from 215-217 nM. Put shortly:
as §1

Experiment [11] deals with T1, Glucocorticoid receptor.
Experiment [12] concerns the target T1, Glucocorticoid receptor. Put plainly: Displacement of [3H]dexamethasone from human Glucocorticoid receptor (GR); Value ranges from 3-3 nM.
The target in experiment [13] is T1, Glucocorticoid receptor. The experiment is described as follows: Displacement of [3H]dexamethasone from human Glucocorticoid receptor (GR); Value ranges from 44-53 nM.

`COc1cccc2c1-c1ccc(NS(=O)(=O)N(C)C)cc1C(c1ccccc1)O2` (stereo unspecified): the IC50 on Glucocorticoid receptor [1] was 121 nM; on Glucocorticoid receptor [2] it was 41 nM.

Turning to `CS(=O)(=O)Nc1ccc2c(c1)C(c1ccccc1)Oc1cccc(CO)c1-2` (stereo unspecified), the IC50 on Glucocorticoid receptor [3] stood at 180 nM.

Turning to `COc1ccccc1C1Oc2cccc(OC)c2-c2ccc(NS(C)(=O)=O)cc21` (stereo unspecified), the IC50 came to 665 nM against Glucocorticoid receptor [1] and 812 nM at Glucocorticoid receptor [4].

For `CCOC(=O)c1ccc(C2Oc3cccc(OC)c3-c3ccc(NS(C)(=O)=O)cc32)cc1` (stereo unspecified), the IC50 was 388 nM against Glucocorticoid receptor [1] and 61 nM on Glucocorticoid receptor [5].

Take `COc1cccc2c1-c1ccc(N(C)S(C)(=O)=O)cc1C(c1ccccc1)O2` (stereo unspecified): the IC50 against Glucocorticoid receptor [1] came out at 210 nM; at Glucocorticoid receptor [6], 1050 nM.

On to `CS(=O)(=O)Nc1ccc2c(c1)C(c1ccccc1)Oc1cccc(OC(F)F)c1-2` (stereo unspecified), for which the IC50 against Glucocorticoid receptor [1] was 57 nM; on Glucocorticoid receptor [7], 2 nM; in experiment [8] it was 162 nM; on Estrogen receptor, more than 10000 nM; at Androgen receptor it was 8730 nM.

In the case of `CCNc1ccc2c(c1)C(c1ccccc1)Oc1cccc(OC)c1-2` (stereo unspecified), the IC50 against Glucocorticoid receptor [1] was 382 nM; at Glucocorticoid receptor [9] it was 564 nM.

On Glucocorticoid receptor [10], `COc1cccc2c1-c1ccc(NS(C)(=O)=O)cc1C(c1cccc(O)c1)O2` (stereo unspecified) showed an IC50 of 216 nM. In other words, the sub-micromolar range.

As to `COc1cccc2c1-c1ccc(NS(=O)(=O)c3cccs3)cc1C(c1ccccc1)O2` (stereo unspecified), the IC50 at Glucocorticoid receptor [1] stood at 93 nM; against Glucocorticoid receptor [11], 18 nM.

For the compound `COc1cccc2c1-c1ccc(NS(C)(=O)=O)cc1C(c1cccc(Cl)c1)O2` (stereo unspecified), the IC50 was 147 nM on Glucocorticoid receptor [1]; 3 nM on Glucocorticoid receptor [12]; 2150 nM in [8]; more than 10000 nM on Estrogen receptor; more than 10000 nM at Androgen receptor.

Take `COc1cccc2c1-c1ccc(NS(C)(=O)=O)cc1C(c1cccc(Oc3ccccc3)c1)O2` (stereo unspecified): the figures for the IC50 on Glucocorticoid receptor [1] and on Glucocorticoid receptor [13] were 434 nM and 48 nM, respectively.

The values are drawn from ChEMBL document CHEMBL1147539, “Synthesis and biological evaluation of novel, selective, nonsteroidal glucocorticoid receptor antagonists” (Bioorg Med Chem Lett, 2004).
